ChEMBL document CHEMBL4014301, “Design, synthesis and evaluation of 4-substituted anthra[2,1-c][1,2,5]thiadiazole-6,11-dione derivatives as novel non-camptothecin topoisomerase I inhibitors” (Bioorg Med Chem Lett, 2017)
In brackets after ≈: the same amount, converted by molar mass. Activity calls are given as the source filed them. No cut-off for these calls is given here.

Key:
[1] = system: A549; assay: Antiproliferative activity against human A549 cells after 72 hrs by MTT assay; assay type: functional, cell-based
[2] = system: HCT-116; assay: Antiproliferative activity against human HCT116 cells after 72 hrs by MTT assay; assay type: functional, cell-based
[3] = system: ZR-75-30; assay: Antiproliferative activity against human ZR-7530 cells after 72 hrs by MTT assay; assay type: functional, cell-based
[4] = biological target: T1, DNA topoisomerase 1 (Homo sapiens) (UniProt P11387); assay: Inhibition of DNA topoisomerase 1 (unknown origin) assessed as reduction in supercoiled pBR322 plasmid DNA relaxation at 100 uM after 15 mins by ethidium bromide staining based agarose gel electrophoresis
T1 sequence (whole entry): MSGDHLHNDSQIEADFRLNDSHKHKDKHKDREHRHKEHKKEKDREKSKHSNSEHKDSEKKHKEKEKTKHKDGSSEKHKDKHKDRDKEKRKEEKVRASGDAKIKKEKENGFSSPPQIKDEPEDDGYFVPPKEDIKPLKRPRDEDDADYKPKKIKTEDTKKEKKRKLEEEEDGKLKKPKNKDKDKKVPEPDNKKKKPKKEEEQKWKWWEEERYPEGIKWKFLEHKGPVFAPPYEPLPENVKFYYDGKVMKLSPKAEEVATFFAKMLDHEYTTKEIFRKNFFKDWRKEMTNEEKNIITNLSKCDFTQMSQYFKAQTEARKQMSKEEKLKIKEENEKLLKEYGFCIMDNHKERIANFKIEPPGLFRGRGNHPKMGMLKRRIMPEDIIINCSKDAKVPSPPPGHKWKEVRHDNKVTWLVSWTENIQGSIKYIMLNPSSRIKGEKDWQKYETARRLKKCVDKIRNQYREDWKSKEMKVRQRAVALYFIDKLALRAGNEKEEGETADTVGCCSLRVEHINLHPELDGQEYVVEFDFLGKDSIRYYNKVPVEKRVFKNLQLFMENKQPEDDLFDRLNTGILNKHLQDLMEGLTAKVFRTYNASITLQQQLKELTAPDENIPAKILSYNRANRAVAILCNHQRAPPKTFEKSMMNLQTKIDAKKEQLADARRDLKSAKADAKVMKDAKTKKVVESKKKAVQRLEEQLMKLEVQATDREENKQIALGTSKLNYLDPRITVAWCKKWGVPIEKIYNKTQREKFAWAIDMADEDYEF
Outline: (§1)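 Supercoiled pBR322 plasmid incubated with Top1, with or without compound at 1, 10 and 100 µM. Relaxation inhibition read from agarose gel bands.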

[5] = Solubility of the compound; assay type: physicochemical
[6] = biological target: T1, DNA topoisomerase 1 (Homo sapiens); assay: Inhibition of DNA topoisomerase-1 (unknown origin) mediated DNA relaxation assessed as DNA intercalation at 100 uM using supercoiled pBR322 plasmid DNA as substrate after 60 mins by ethidium bromide staining based agarose gel electrophoresis
Outline: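 Unwinding assay with excess Top1 acting on supercoiled pBR322 in the presence of compound at 100 µM. Ethidium bromide at 1 µg/mL used as intercalator reference. Compound removed by phenol extraction after relaxation. Nicked, relaxed and supercoiled forms resolved on gel.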

[7] = biological target: T1, DNA topoisomerase 1 (Homo sapiens); assay: Inhibition of DNA topoisomerase-1 (unknown origin) mediated DNA relaxation assessed as DNA intercalation at 1 ug/ml using supercoiled pBR322 plasmid DNA as substrate after 60 mins by ethidium bromide staining based agarose gel electrophoresis
Outline: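 Top1 unwinding assay for DNA intercalation: supercoiled pBR322 plasmid treated with excess Top1 in presence of compounds (100 µM), with ethidium bromide (1 µg/mL) as intercalator control; compounds removed by phenol extraction after relaxation. Nicked, relaxed and supercoiled DNA forms resolved on gel.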

[8] = system: HCT-116; assay: Cell cycle arrest in human HCT116 cells assessed as accumulation at G2 phase at 5 uM after 12 hrs by propidium iodide staining-based flow cytometry (reference value: 19%); assay type: functional
[9] = system: HCT-116; assay: Cell cycle arrest in human HCT116 cells assessed as accumulation at G2 phase at 5 uM after 36 hrs by propidium iodide staining-based flow cytometry (reference value: 21%); assay type: functional
[10] = biological target: T1, DNA topoisomerase 1 (Homo sapiens); assay: Inhibition of DNA topoisomerase 1 (unknown origin) assessed as reduction in supercoiled pBR322 plasmid DNA relaxation after 15 mins by ethidium bromide staining based agarose gel electrophoresis; outline: as §1
[11] = biological target: T1, DNA topoisomerase 1 (Homo sapiens); assay: Inhibition of DNA topoisomerase 1 (unknown origin) assessed as reduction in supercoiled pBR322 plasmid DNA relaxation at 1 uM after 15 mins by ethidium bromide staining based agarose gel electrophoresis; outline: as §1

SMILES	IC50 ([1]; Homo sapiens, A549, 72 h)	IC50 ([2]; Homo sapiens, HCT-116, 72 h)	IC50 ([3]; Homo sapiens, ZR-75-30, 72 h)	inhibition [4]	further results
O=C1c2ccccc2C(=O)c2c1cc(SCc1ccccc1Cl)c1nsnc21	> 100 µM	> 100 µM	> 100 µM	Active	
O=C1c2ccccc2C(=O)c2c1cc(S(=O)(=O)c1ccc3ccccc3c1)c1nsnc21	> 100 µM	6.7 µM	23 µM	Active	
Cc1ccc(S(=O)(=O)c2cc3c(c4nsnc24)C(=O)c2ccccc2C3=O)cc1	50 µM	84 µM	90 µM		solubility [5]: 0.14 µg/mL (≈ 0.333 µM)
O=C1c2ccccc2C(=O)c2c1cc(Sc1cccs1)c1nsnc21	> 100 µM	> 100 µM	> 100 µM	Active	inhibition [6]: inactive
O=C1c2ccccc2C(=O)c2c1cc(Sc1ccc3ccccc3c1)c1nsnc21	> 100 µM	> 100 µM	> 100 µM	Active	
CC(C)Nc1cc2c(c3nsnc13)C(=O)c1ccccc1C2=O	6.7 µM	7 µM	3 µM	Active	
CC[n+]1c(-c2ccccc2)c2cc(N)ccc2c2ccc(N)cc21					inhibition [7]: Active
CN1CCN(c2cc3c(c4nsnc24)C(=O)c2ccccc2C3=O)CC1	14 µM	3.3 µM	2.7 µM	Active	
CC(=O)N1CCN(c2cc3c(c4nsnc24)C(=O)c2ccccc2C3=O)CC1	17 µM	0.52 µM	0.42 µM	Active	inhibition [6]: Active; solubility [5]: 7.98 µg/mL (≈ 20.3 µM); Activity [8]: 34%; Activity [9]: 56%; inhibition [10]: Dose-dependent effect; inhibition [11]: Active
O=C1c2ccccc2C(=O)c2c1cc(S(=O)(=O)c1cccs1)c1nsnc21	> 100 µM	1.5 µM	24 µM	Active	inhibition [6]: inactive
CC(C)CNc1cc2c(c3nsnc13)C(=O)c1ccccc1C2=O				Active	IC50 ([1]; a549): > 100 µM; IC50 ([2]; hct-116): 6.3 µM; IC50 ([3]; zr-75-30): 3.1 µM
O=C1c2ccccc2C(=O)c2c1cc(S(=O)(=O)Cc1ccccc1Cl)c1nsnc21	> 100 µM	11 µM	> 100 µM	Active	
